Key:
[1] = molecular target: T1, 5-hydroxytryptamine receptor 1A (Homo sapiens, UniProt P08908); assay: Displacement of [3H]8-OH-DPAT from 5-hydroxytryptamine 1A receptor expressed in CHO cell membranes
T1 sequence (P08908 whole entry): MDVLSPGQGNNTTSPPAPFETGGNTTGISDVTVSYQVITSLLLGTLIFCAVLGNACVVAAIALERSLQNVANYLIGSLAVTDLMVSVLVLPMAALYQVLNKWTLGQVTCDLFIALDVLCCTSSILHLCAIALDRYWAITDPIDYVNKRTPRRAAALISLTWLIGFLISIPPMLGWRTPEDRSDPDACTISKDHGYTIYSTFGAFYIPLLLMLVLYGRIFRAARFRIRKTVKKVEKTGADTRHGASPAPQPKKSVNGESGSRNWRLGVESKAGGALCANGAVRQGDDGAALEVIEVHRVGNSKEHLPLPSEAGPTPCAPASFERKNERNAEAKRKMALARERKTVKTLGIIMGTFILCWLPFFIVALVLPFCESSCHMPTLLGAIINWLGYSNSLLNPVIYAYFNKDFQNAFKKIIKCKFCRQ
In short: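 [3H]8-OH-DPAT (164.5 Ci/mmol, 1 nM) competition on CHO membranes expressing a cloned mammalian 5-HT1A receptor. Ten drug concentrations in duplicate. IC50 from a nonlinear single-site fit, converted to Ki with Cheng–Prusoff. Ki in nM ± SEM.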

[2] = molecular target: T2, Adrenergic receptor alpha-1 (Rattus norvegicus, UniProt P15823+P23944+P43140); assay: Binding affinity towards Alpha-1 adrenergic receptor from rat whole brain using [3H]prazosin (18.1 Ci/mmol,0.9nanoM)as radioligand
T2 sequence (P15823 whole entry): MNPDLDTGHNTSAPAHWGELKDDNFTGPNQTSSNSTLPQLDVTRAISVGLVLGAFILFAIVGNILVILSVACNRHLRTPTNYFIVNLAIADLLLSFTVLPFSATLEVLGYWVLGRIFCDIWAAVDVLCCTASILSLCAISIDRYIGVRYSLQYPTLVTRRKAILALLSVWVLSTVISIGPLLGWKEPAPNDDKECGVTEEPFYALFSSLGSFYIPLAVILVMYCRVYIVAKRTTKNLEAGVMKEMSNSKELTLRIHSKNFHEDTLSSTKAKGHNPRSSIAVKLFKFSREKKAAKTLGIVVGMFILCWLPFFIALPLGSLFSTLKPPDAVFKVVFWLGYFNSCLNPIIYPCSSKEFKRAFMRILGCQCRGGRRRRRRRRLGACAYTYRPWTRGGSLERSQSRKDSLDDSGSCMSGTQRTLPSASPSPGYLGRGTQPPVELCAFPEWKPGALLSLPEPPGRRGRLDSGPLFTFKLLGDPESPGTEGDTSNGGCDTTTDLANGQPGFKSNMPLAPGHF
T2 sequence (P23944 whole entry): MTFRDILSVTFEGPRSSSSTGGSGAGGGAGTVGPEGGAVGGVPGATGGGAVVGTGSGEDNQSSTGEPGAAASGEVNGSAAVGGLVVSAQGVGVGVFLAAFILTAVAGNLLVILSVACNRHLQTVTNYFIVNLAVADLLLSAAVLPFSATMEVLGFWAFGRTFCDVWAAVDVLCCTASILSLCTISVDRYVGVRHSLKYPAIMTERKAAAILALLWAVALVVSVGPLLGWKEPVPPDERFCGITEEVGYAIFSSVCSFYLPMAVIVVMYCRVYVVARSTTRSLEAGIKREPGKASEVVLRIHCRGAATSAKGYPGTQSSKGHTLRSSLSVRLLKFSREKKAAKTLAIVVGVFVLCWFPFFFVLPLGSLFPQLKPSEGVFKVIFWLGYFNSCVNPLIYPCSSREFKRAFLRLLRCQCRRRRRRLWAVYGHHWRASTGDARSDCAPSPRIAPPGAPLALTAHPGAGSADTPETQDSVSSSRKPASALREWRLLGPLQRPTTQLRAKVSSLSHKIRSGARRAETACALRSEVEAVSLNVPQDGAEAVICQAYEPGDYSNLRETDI
T2 sequence (P43140 whole entry): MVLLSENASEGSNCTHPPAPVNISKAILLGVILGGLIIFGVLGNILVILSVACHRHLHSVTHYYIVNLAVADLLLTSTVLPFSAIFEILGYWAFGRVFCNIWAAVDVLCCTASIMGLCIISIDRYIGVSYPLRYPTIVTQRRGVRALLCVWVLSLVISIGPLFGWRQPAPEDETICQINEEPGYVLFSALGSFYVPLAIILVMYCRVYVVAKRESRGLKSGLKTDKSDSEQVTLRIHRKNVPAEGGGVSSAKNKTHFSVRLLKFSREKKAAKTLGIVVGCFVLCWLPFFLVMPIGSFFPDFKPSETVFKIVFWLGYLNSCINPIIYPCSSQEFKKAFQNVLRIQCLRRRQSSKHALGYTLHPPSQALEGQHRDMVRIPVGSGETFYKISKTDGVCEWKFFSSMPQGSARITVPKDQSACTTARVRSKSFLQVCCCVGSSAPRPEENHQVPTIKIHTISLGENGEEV
In short: (§1)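 Rat whole-brain membranes displaced by test drug from [3H]prazosin (18.1 Ci/mmol, 0.9 nM). Ten concentrations in duplicate. IC50 by nonlinear single-site fit, then Ki via Cheng–Prusoff. Ki given in nM ± SEM.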

D(2) dopamine receptor [3] = molecular target: T3, D(2) dopamine receptor (Homo sapiens, UniProt P14416); assay: Binding affinity towards Dopamine receptor D2 from mammalian clones expressed in CHO cell membranes using 2 (86.1 Ci/mmol,1.7nanoM)as radioligand
T3 sequence (P14416 whole entry): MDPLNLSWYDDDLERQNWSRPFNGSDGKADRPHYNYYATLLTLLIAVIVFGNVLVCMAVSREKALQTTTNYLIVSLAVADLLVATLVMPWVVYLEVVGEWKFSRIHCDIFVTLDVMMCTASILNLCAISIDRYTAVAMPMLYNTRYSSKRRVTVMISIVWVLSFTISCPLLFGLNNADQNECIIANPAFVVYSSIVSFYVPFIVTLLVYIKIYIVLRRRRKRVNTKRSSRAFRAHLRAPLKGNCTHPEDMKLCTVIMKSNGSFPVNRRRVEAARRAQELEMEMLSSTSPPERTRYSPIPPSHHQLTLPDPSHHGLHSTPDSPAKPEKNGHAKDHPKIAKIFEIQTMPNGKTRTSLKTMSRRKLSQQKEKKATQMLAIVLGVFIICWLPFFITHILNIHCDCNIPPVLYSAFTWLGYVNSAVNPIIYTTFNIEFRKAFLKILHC
In short: (§2)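 Cloned mammalian D2 receptor in CHO cell membranes, radioligand [3H]U-86170 (86.1 Ci/mmol, 1.7 nM). Competition over ten drug concentrations in duplicate. IC50 from a single-site nonlinear fit, with Ki by Cheng–Prusoff. Values in nM ± SEM.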

[4] = molecular target: Serotonin 2 (5-HT2) receptor (Homo sapiens, UniProt P41595+P28223+P28335); assay: Binding affinity towards 5-hydroxytryptamine 2 receptor expressed in CHO cell membranes using [3H]ketanserin (60 Ci/mmol, 1 nM)
In short: (§3)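 Competition binding on membranes from CHO cells expressing a cloned mammalian 5-HT2 receptor, with [3H]ketanserin (60 Ci/mmol, 1 nM). Ten drug concentrations run in duplicate. IC50 from a nonlinear single-site fit, converted to Ki by Cheng–Prusoff. Ki reported in nM ± SEM.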

Mus musculus [5] = assay: Result of hypothermia assay carried in Charles river CF-1 male mice at a dose of 0.01 mg/kg (s.c. administration); type: functional
In short: (§4)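 Male CF-1 mice (18–22 g), four per dose, individually caged. Rectal temperature (°F) taken before and 20 min after a 0.1 mL sc injection. A fall of 2 °F or more counted as a positive hypothermic response. Doses started at 30 mg/kg and were lowered by half-log steps.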

Mus musculus [6] = assay: Result of hypothermia assay carried in Charles river CF-1 male mice at a dose of 17.3 mg/kg (s.c. administration); type: functional; in short: as §4
D(2) dopamine receptor [7] = molecular target: T3, D(2) dopamine receptor; assay: Compound was evaluated for the binding affinity towards Dopamine receptor D2 from mammalian clones expressed in CHO cell membranes using 2 (86.1 Ci/mmol,1.7nanoM)as radioligand; in short: as §2
Mus musculus [8] = assay: Result of hypothermia assay carried in Charles river CF-1 male mice at a dose of 1.7 mg/kg (oral administration); type: functional
In short: (§5)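 CF-1 male mice (18–22 g), four per dose, caged individually. Rectal temperature (°F) taken before dosing and 20 min after. A drop of 2 °F or more counted as positive. Doses started at 30 mg/kg and fell by half-log steps until 0/4 mice responded. Route: sc, 0.1 mL; po, 0.2 mL by oral syringe. ED50 by Spearman-Kärber.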

Mus musculus [9] = assay: Result of hypothermia assay carried in Charles river CF-1 male mice at a dose of 1.3 mg/kg (s.c. administration); type: functional; in short: as §5
D(2) dopamine receptor [10] = molecular target: T3, D(2) dopamine receptor; assay: Compound was evaluated for the binding affinity towards Dopamine receptor D2 from mammalian clones expressed in CHO cell membranes using [3H]U-86170 as radioligand; in short: as §2
Mus musculus [11] = assay: Result of hypothermia assay carried in Charles river CF-1 male mice at a dose of 30 mg/kg (s.c. administration); type: functional; in short: as §4
[12] = Compound was evaluated for the binding affinity towards 5-hydroxytryptamine 2 receptor from mammalian clones expressed in CHO cell membranes using [3H]-ketanserin as radioligand; in short: as §3
[13] = molecular target: T2, Adrenergic receptor alpha-1; assay: Compound was evaluated for the binding affinity towards Alpha-1 adrenergic receptor from rat whole brain using [3H]prazosin as radioligand; in short: as §1

SMILES | Ki [1] | Ki [2] | Ki (D(2) dopamine receptor [3]) | Ki [4] | other results
COC(=O)c1cc2c3c(ccc2[nH]1)OCC(CN1CCC(Nc2ccccc2)(C(N)=O)CC1)O3 (stereo unspecified) | 22 nM | 19.8 nM | > 388 nM | 171 nM | 
N#Cc1cc2c3c(ccc2[nH]1)OCC(CN1CCC2(CC1)C(=O)NCN2c1ccccc1)O3 (stereo unspecified) | 0.5 nM | 6 nM | 1.5 nM | 281 nM | Temperature decrease (Mus musculus [5]): 13 degrees F
CCCCOC(=O)c1cc2c3c(ccc2[nH]1)OCC(CN1CCC2(CC1)C(=O)NCN2c1ccccc1)O3 (stereo unspecified) | 3 nM | 39.6 nM | 5.7 nM | 92.6 nM | 
O=C(NCCCc1ccccc1)c1cc2c3c(ccc2[nH]1)OCC(CNCCCc1ccccc1)O3 (stereo unspecified) | 1.6 nM | 11.4 nM | 41 nM | 27.6 nM | 
O=C(O)c1cc2c3c(ccc2[nH]1)OCC(CN1CCC2(CC1)C(=O)NCN2c1ccccc1)O3 (stereo unspecified) | 17.8 nM | > 862 nM | 58 nM | > 1722 nM | Temperature decrease (Mus musculus [6]): 3.6 degrees F
O=C1NCN(c2ccccc2)C12CCN(CC1COc3ccc4[nH]ccc4c3O1)CC2 (stereo unspecified) | 0.4 nM |  |  |  | Ki (D(2) dopamine receptor [7]): 0.2 nM
O=C(OCc1ccccc1)c1cc2c3c(ccc2[nH]1)OCC(CN1CCC2(CC1)C(=O)NCN2c1ccccc1)O3 (stereo unspecified) | 1 nM | 30.4 nM | 5.8 nM | 143 nM | Temperature decrease (Mus musculus [6]): 5.6 degrees F
COC(=O)c1cc2c3c(ccc2[nH]1)OCC(CNCCCc1ccccc1)O3 (stereo unspecified) | 0.2 nM | 0.6 nM | 15.9 nM | 38.7 nM | Temperature decrease (Mus musculus [8]): 8.8 degrees F; Temperature decrease (Mus musculus [9]): 13.6 degrees F
CCOC(=O)C1CCN(CC2COc3ccc4[nH]c(C(=O)OC)cc4c3O2)CC1 (stereo unspecified) | 1.2 nM | 12.3 nM | 255 nM | 170 nM | 
COC(=O)c1cc2c3c(ccc2[nH]1)OCC(CN1CCC2(CC1)C(=O)NCN2c1ccccc1)O3 (stereo unspecified) | 0.9 nM |  |  |  | Ki (D(2) dopamine receptor [10]): 3.1 nM; Temperature decrease (Mus musculus [11]): 3.2 degrees F; Ki [12]: 640 nM; Ki [13]: 11.4 nM
NC(=O)c1cc2c3c(ccc2[nH]1)OCC(CN1CCC2(CC1)C(=O)NCN2c1ccccc1)O3 (stereo unspecified) | 0.3 nM | 29.4 nM | 1.8 nM | > 1722 nM | 
O=C1NCN(c2ccccc2)C12CCN(CC1COc3ccc4[nH]c(CO)cc4c3O1)CC2 (stereo unspecified) | 0.6 nM | 8.8 nM | 2 nM | > 1722 nM | 
COC(=O)c1cc2c3c(ccc2[nH]1)OCC(CN1CCC(n2c(O)nc4ccccc42)CC1)O3 (stereo unspecified) | 0.6 nM | 1.8 nM | 6.7 nM | 31.6 nM | 
